From ChEMBL document CHEMBL1157779, “Merging the structural motifs of functionalized amino acids and alpha-aminoamides: compounds with significant anticonvulsant activities” (J Med Chem, 2010)
The source made the active and inactive calls. No cut-off for these calls is given here.

Key:
[1] = tested on: Mus musculus; assay: Anticonvulsant activity in albino mouse assessed as protection against subcutaneous metrazole-induced seizures up to 300 mg/kg, ip after 4 hrs; format: functional, organism-based; parameters: dose 300 mg/kg
How it was run: (§1)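 Male albino Carworth Farms No. 1 mice dosed ip under NIH Anticonvulsant Screening Program; subcutaneous Metrazol seizure challenge at 0.5 and 4 h after doses up to 300 mg/kg.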

[2] = tested on: Mus musculus; assay: Anticonvulsant activity in albino mouse assessed as protection against subcutaneous metrazole-induced seizures up to 300 mg/kg, ip after 0.5 hrs; format: functional, organism-based; parameters: dose 300 mg/kg; how it was run: as §1
[3] = Toxicity in ip dosed albino mouse by rotarod test; format: organism-based; settings: in vivo
How it was run: (§2)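 Male albino Carworth Farms No. 1 mice dosed ip; neurological impairment by rotorod test at set times; TD50 (mg/kg) determined for compounds active in MES.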

[4] = tested on: Mus musculus; assay: Anticonvulsant activity in ip dosed albino mouse assessed as inhibition of maximal electroshock-induced seizures after 0.5 hrs; format: functional
[5] = tested on: Rattus norvegicus; assay: Anticonvulsant activity in po dosed Sprague-Dawley albino rat assessed as inhibition of maximal electroshock-induced seizures; format: functional
How it was run: (§3)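 Male albino Sprague-Dawley rats dosed orally; maximal electroshock seizures, protection scored as blockade of hind limb extension, tested at set times after dosing; ED50 in mg/kg from quantitative evaluation for active compounds.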

[6] = tested on: Rattus norvegicus; assay: (§4) Behavioral toxicity in po dosed Sprague-Dawley albino rat after 4 hrs; format: organism-based; settings: in vivo, 4 h
How it was run: (§5)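 Oral dosing in male albino Sprague-Dawley rats with behavioral toxicity observation at set times after dosing, doses up to 500 mg/kg.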

[7] = tested on: Mus musculus; assay: Anticonvulsant activity in ip dosed albino mouse assessed as inhibition of maximal electroshock-induced seizures after 4 hrs; format: functional
How it was run: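 Male albino Carworth Farms No. 1 mice given compound ip; maximal electroshock applied and protection scored as blockade of hind limb extension; identification screening, then ED50 (mg/kg) from quantitative testing for active compounds.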

[8] = tested on: Rattus norvegicus; assay: Anticonvulsant activity in po dosed Sprague-Dawley albino rat assessed as inhibition of maximal electroshock-induced seizures after 4 hrs; format: functional; how it was run: as §3
[9] = species: Rattus norvegicus; assay: Protective index, ratio of TD50 for Sprague-Dawley albino rat to anticonvulsant ED50 for Sprague-Dawley albino rat; format: functional
How it was run: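 Rat, oral: behavioral-toxicity TD50 divided by MES ED50, both in mg/kg.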

[10] = tested on: Mus musculus; assay: (§6) Toxicity in ip dosed albino mouse after 0.5 hrs by rotarod test; format: organism-based; settings: in vivo, 0.5 h
[11] = tested on: Mus musculus; assay: Anticonvulsant activity in ip dosed albino mouse assessed as protection against subcutaneous metrazole-induced seizures; format: functional
How it was run: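 Subcutaneous Metrazol seizure model in male albino Carworth Farms No. 1 mice, ip dosing. Doses up to 300 mg/kg tested at two time points (0.5 and 4 h).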

[12] = as §6; format: organism-based; settings: albino, in vivo
[13] = Toxicity in ip dosed albino mouse after 4 hrs by rotarod test; format: organism-based; settings: in vivo; how it was run: as §2
[14] = as §4; format: organism-based; settings: Sprague-Dawley, in vivo; how it was run: as §5
[15] = tested on: Mus musculus; assay: Anticonvulsant activity in ip dosed albino mouse assessed as inhibition of maximal electroshock-induced seizures after 1 hr; format: functional
How it was run: (§7)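 Male albino Carworth Farms No. 1 mice dosed intraperitoneally; screened via the NIH Anticonvulsant Screening Program. Protection scored as blocking of hind limb extension after maximal electroshock. Median effective dose (ED50, mg/kg) obtained in quantitative evaluations of active compounds. Rotorod test gave TD50 for neurological impairment, and PI = TD50/ED50.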

[16] = Behavioral toxicity in po dosed Sprague-Dawley albino rat after 0.25 to 4 hrs; format: organism-based; settings: in vivo; how it was run: as §5
[17] = tested on: Rattus norvegicus; assay: Anticonvulsant activity in po dosed Sprague-Dawley albino rat assessed as inhibition of maximal electroshock-induced seizures after 0.25 to 2 hrs; format: functional; how it was run: as §3
[18] = tested on: Mus musculus; assay: Anticonvulsant activity in ip dosed albino mouse assessed as inhibition of maximal electroshock-induced seizures after […]; format: functional
[19] = tested on: Mus musculus; assay: Anticonvulsant activity in ip dosed albino mouse assessed as protection against 6 Hz electric shock-induced seizures after 0.5 hrs; format: functional
How it was run: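 Psychomotor 6 Hz (32 mA) seizure model in male albino Carworth Farms No. 1 mice given compound ip; ED50 in mg/kg.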

[20] = species: Mus musculus; assay: Protective index, ratio of TD50 for albino mouse to anticonvulsant ED50 for albino mouse; format: functional
[21] = tested on: Mus musculus; assay: Anticonvulsant activity in ip dosed albino mouse assessed as inhibition of maximal electroshock-induced seizures; format: functional; how it was run: as §7
[22] = tested on: Rattus norvegicus; assay: Anticonvulsant activity in po dosed Sprague-Dawley albino rat assessed as inhibition of maximal electroshock-induced seizures after 2 hrs; format: functional
[23] = Toxicity in ip dosed albino mouse after […] by rotarod test; format: organism-based; settings: in vivo
[24] = tested on: Rattus norvegicus; assay: Anticonvulsant activity in po dosed Sprague-Dawley albino rat assessed as inhibition of maximal electroshock-induced seizures after 1 hr; format: functional; how it was run: as §3
[25] = Behavioral toxicity in po dosed Sprague-Dawley albino rat after […]; format: organism-based; settings: in vivo
[26] = tested on: Mus musculus; assay: Anticonvulsant activity in ip dosed albino mouse assessed as protection against 6 Hz electric shock-induced seizures after […]; format: functional
[27] = tested on: Rattus norvegicus; assay: Behavioral toxicity in po dosed Sprague-Dawley albino rat; format: organism-based; settings: in vivo

Q: For `COC[C@H](NC(C)=O)C(=O)NCc1ccc(OCc2cccc(F)c2)cc1`, which Activity [1] is on record?
A: The Activity was “inactive”.

Q: And the Activity [2]?
A: Its Activity is “inactive”.

Q: Which TD50 [3] does the source give for `CC(=O)NC(C(=O)NCc1ccccc1)c1ccco1` (racemic) here?
A: Its TD50 is 40 mg/kg.

Q: With `CC(=O)N[C@H](C)C(=O)NCc1ccc(OCc2cccc(F)c2)cc1` as the compound, how does the ED50 [4] read?
A: The ED50 was > 30 mg/kg.

Q: And the ED50 [5]?
A: The ED50 was 21 mg/kg.

Q: What about the Activity [1] of the same compound?
A: The Activity was “inactive”.

Q: What about the TD50 [6] of the same compound?
A: The TD50 was > 500 mg/kg.

Q: What about the Activity [2] of the same compound?
A: The Activity was “inactive”.

Q: And the ED50 [7]?
A: The ED50 was < 100 mg/kg.

Q: And the ED50 [8]?
A: The ED50 was 31 mg/kg.

Q: What about the “Ratio TD50/ED50” value [9] of the same compound?
A: The value was >16.

Q: What about the TD50 [10] of the same compound?
A: Its TD50 is > 300 mg/kg.

Q: What does the source list for `CCC1(c2ccccc2)C(=O)NC(=O)NC1=O`?
A: Activity [1]: inactive; Activity [2]: inactive

Q: With `O=C1NC(=O)C(c2ccccc2)(c2ccccc2)N1` as the compound, how does the Activity [1] read?
A: Its Activity is “inactive”.

Q: And the Activity [2]?
A: Its Activity is “inactive”.

Q: Which ED50 [4] does the source give for `NC(=O)C(NCc1ccc(OCc2cccc(F)c2)cc1)c1ccco1.O=C(O)C(=O)O` (racemic) here?
A: The ED50 was 10 mg/kg.

Q: And the ED50 [11]?
A: Its ED50 is 100 mg/kg.

Q: What about the TD50 at 0.5 h [12] of the same compound?
A: The TD50 at 0.5 h was 100 mg/kg.

Q: Which TD50 at 4 h [13] does the source give for `COC[C@@H](NC(C)=O)C(=O)NCc1ccc(C#Cc2cccc(F)c2)cc1` here?
A: The TD50 at 4 h was 100 mg/kg.

Q: What about the TD50 at 4 h [14] of the same compound?
A: Its TD50 at 4 h is 63 mg/kg.

Q: What about the ED50 [15] of the same compound?
A: Its ED50 is > 30 mg/kg.

Q: What about the ED50 [7] of the same compound?
A: The ED50 was < 100 mg/kg.

Q: What about the ED50 [8] of the same compound?
A: The ED50 was 1.4 mg/kg.

Q: With `COC[C@@H](NC(C)=O)C(=O)NCc1ccc(Oc2cccc(F)c2)cc1` as the compound, how does the TD50 [16] read?
A: The TD50 was > 10 mg/kg.

Q: What about the ED50 [17] of the same compound?
A: Its ED50 is < 10 mg/kg.

Q: And the ED50 [18]?
A: Its ED50 is 5.5 mg/kg.

Q: And the ED50 [19]?
A: The ED50 was 10 mg/kg.

Q: And the “Ratio TD50/ED50” value [20]?
A: The value was 4.2.

Q: For `COCC(NCc1ccc(OCc2cccc(F)c2)cc1)C(N)=O` (racemic), which ED50 [4] is on record?
A: Its ED50 is 30 mg/kg.

Q: What about the ED50 [11] of the same compound?
A: Its ED50 is > 300 mg/kg.

Q: And the TD50 at 0.5 h [12]?
A: The TD50 at 0.5 h was 100 mg/kg.

Q: Which Activity [1] does the source give for `C[C@H](NCc1ccc(OCc2cccc(F)c2)cc1)C(N)=O` [SAFINAMIDE] here?
A: The Activity was “inactive”.

Q: What about the Activity [2] of the same compound?
A: The Activity was “inactive”.

Q: What about the TD50 [3] of the same compound?
A: Its TD50 is 630 mg/kg.

Q: What about the ED50 [11] of the same compound?
A: The ED50 was 27 mg/kg.

Q: And the “Ratio TD50/ED50” value [20]?
A: The value was 78.

Q: What about the ED50 [21] of the same compound?
A: The ED50 was 8 mg/kg.

Q: For `CC(=O)N[C@@H](C(=O)NCc1ccc(OCc2cccc(F)c2)cc1)C(C)(C)C`, which Activity [1] is on record?
A: Its Activity is “inactive”.

Q: What about the TD50 at 4 h [13] of the same compound?
A: Its TD50 at 4 h is 300 mg/kg.

Q: What about the Activity [2] of the same compound?
A: The Activity was “inactive”.

Q: What about the ED50 [7] of the same compound?
A: The ED50 was > 300 mg/kg.

Q: And the TD50 [10]?
A: The TD50 was > 300 mg/kg.

Q: With `COC[C@@H](NC(C)=O)C(=O)NCc1ccc(COc2cccc(F)c2)cc1` as the compound, how does the ED50 [22] read?
A: The ED50 was 19 mg/kg.

Q: And the TD50 at […] [23]?
A: The TD50 at […] was 10 mg/kg.

Q: And the ED50 [18]?
A: The ED50 was 5.9 mg/kg.

Q: And the “Ratio TD50/ED50” value [9]?
A: Its value is >21.

Q: And the “Ratio TD50/ED50” value [20]?
A: The value was 1.8.

Q: For `C[C@@H](NCc1ccc(OCc2cccc(F)c2)cc1)C(N)=O`, which Activity [1] is on record?
A: The Activity was “inactive”.

Q: And the Activity [2]?
A: The Activity was “inactive”.

Q: What about the TD50 [3] of the same compound?
A: Its TD50 is 580 mg/kg.

Q: What about the “Ratio TD50/ED50” value [20] of the same compound?
A: Its value is 88.

Q: And the ED50 ([21]; read-out: ED50)?
A: The ED50 was 7.2 mg/kg.

Q: For `COC[C@@H](NC(C)=O)C(=O)NCc1ccc(/C=C/c2cccc(F)c2)cc1`, which ED50 [4] is on record?
A: The ED50 was 30 mg/kg.

Q: And the ED50 [24]?
A: The ED50 was 30 mg/kg.

Q: What about the TD50 at […] [25] of the same compound?
A: The TD50 at […] was > 30 mg/kg.

Q: And the ED50 [8]?
A: Its ED50 is 30 mg/kg.

Q: And the ED50 [26]?
A: The ED50 was < 30 mg/kg.

Q: And the TD50 at 0.5 h [12]?
A: Its TD50 at 0.5 h is 100 mg/kg.

Q: For `COC[C@@H](NC(C)=O)C(=O)NCc1ccc(-c2cccc(F)c2)cc1`, which ED50 [4] is on record?
A: Its ED50 is 10 mg/kg.

Q: And the ED50 [24]?
A: Its ED50 is 2.4 mg/kg.

Q: What about the TD50 [27] of the same compound?
A: The TD50 was > 500 mg/kg.

Q: And the “Ratio TD50/ED50” value [9]?
A: Its value is >250.

Q: What about the ED50 [26] of the same compound?
A: Its ED50 is < 30 mg/kg.

Q: What about the TD50 at 0.5 h [12] of the same compound?
A: Its TD50 at 0.5 h is 100 mg/kg.
